Results on two compounds are retold here after paper PMC12642897 (Journal of Enzyme Inhibition and Medicinal Chemistry, 2025).

The target in one experiment is α-glucosidase (Saccharomyces cerevisiae, UniProt P53341). Nature of the experiment: α-Glucosidase enzyme kinetic analysis. The experiment is classed as biochemical. To be noted: Lineweaver–Burk plot. The gist of the method:
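Yeast (S. cerevisiae) α-glucosidase in phosphate buffer, pH 6.8. p-NPG at 0.625, 1.25 and 2.5 mM was crossed with four concentrations of each test compound (sets of 7–40, 20–80 or 2–12 µM). Incubated 10 min at 37 °C, stopped with 0.2 M Na₂CO₃, read at 405 nm. Lineweaver–Burk plots assign inhibition mode.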

Experiment [1] concerns the target T1, PTP1B (Homo sapiens, UniProt P18031).
T1 sequence (P18031 1-435): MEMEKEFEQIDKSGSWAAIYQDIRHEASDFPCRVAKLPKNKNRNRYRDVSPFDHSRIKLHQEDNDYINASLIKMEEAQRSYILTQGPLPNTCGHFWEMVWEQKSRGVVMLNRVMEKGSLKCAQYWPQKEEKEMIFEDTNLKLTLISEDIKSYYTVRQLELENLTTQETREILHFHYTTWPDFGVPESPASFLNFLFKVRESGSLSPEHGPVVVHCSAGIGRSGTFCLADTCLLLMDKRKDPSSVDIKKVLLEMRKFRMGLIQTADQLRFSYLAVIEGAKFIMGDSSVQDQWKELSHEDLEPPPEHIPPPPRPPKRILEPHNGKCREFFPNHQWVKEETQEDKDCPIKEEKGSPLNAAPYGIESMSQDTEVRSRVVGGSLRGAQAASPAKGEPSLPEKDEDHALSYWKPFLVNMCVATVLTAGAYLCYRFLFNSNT
The experiment is described as follows: PTP1B inhibition assay. The following applies: PTP1B IC50, isolated compounds and positive control; tested 1 to 100 µM. The class given is biochemical.

Experiment [2] deals with T1, PTP1B. Nature of the experiment: PTP1B enzyme kinetic analysis. The experiment is classed as biochemical. To be noted: for Ki: PTP1B Ki value, secondary plot. Summed up: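 Human recombinant PTP1B in 50 mM citrate buffer (pH 6.0) with 0.1 M NaCl, 1 mM EDTA and 1 mM DTT. Test compound at 2, 4, 10 and 12 µM was crossed with p-NPP at 0.5, 1 and 2 mM. Enzyme plus inhibitor preincubated 10 min at 37 °C, then substrate added for 20 min at 37 °C. NaOH stop, A405. Lineweaver–Burk for mode; secondary plots for Kic/Kiu.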

For experiment [3], the target named is α-glucosidase enzyme from Saccharomyces cerevisiae (Saccharomyces cerevisiae, UniProt P53341). The experiment is described as follows: α-Glucosidase inhibition assay. The experiment is classed as biochemical.
For a further experiment, the target named is rat sucrase. To be noted: read-out: IC50 against rat sucrase; ref 44 (Barber's review); cited from earlier work.
For the next experiment, the target named is rat maltase. The following applies: read-out: IC50 against rat maltase; ref 44 (Barber's review); cited from earlier work.

Sequence of α-glucosidase enzyme from Saccharomyces cerevisiae (P53341 whole entry): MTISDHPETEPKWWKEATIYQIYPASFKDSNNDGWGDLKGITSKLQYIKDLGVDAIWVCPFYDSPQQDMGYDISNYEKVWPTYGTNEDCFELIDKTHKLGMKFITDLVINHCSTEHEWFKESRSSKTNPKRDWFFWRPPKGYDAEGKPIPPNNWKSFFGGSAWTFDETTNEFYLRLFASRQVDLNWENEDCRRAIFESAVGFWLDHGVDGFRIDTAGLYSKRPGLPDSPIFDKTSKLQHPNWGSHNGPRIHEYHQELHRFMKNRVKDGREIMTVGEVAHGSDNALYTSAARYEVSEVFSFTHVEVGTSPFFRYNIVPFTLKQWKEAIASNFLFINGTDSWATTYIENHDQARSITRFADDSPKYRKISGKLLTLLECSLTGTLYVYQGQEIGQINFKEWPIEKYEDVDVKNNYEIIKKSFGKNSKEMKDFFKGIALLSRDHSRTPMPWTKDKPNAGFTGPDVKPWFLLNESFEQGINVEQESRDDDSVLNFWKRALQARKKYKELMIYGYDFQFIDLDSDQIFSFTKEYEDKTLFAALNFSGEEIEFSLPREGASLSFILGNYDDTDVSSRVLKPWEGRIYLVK
Sequence of α-glucosidase (P53341 whole entry): as above

What is called IC50 is the concentration that inhibits the measured activity by half. Broadly, the Ki is a dissociation constant, usually derived from enzyme kinetics or from competition with a known ligand. Regarding `O=c1oc(-c2ccc(O)c(O)c2)cc2cccc(O)c12` [Compound 12, Thunberginol A], the “α-glucosidase Inhibition type” value on α-glucosidase was “Uncompetitive”. The figures for the IC50 (on PTP1B [1]; in experiment [3]) were 8 ± 1.1 µM and 3.4 ± 0.2 µM, respectively. The “PTP1B Inhibition type” value on PTP1B [2] (Lineweaver–Burk plot) is reported as “mixed-type”. The Ki was found to be 12.2 µM at PTP1B [2] (Kic) and 5.5 µM on PTP1B [2] (Kiu). Besides, in experiment [3] (ratio of IC50 values), the “α-glucosidase potency relative to acarbose” value is “over 70 times”.
Take `O=c1c(O)c(-c2ccc(O)c(O)c2)oc2cc(O)cc(O)c12` [quercetin]: the concentration for half-maximal inhibition (IC50) was above 400 µM on rat sucrase and 281 µM at rat maltase.
